Experiments:
[1] = Metabolic stability in mouse brain homogenate assessed as half life at 250 umol/mL by HPLC analysis; assay type: ADME, tissue-based
How it was run: (§1)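 Mouse plasma, diluted with two volumes of water, or brain homogenate (1:5 w/v in cold pH 7.4 phosphate buffer) was spiked with methanol stock (1:4 v/v) and incubated at 37 °C. Aliquots taken at 0–90 min were quenched with acetonitrile and centrifuged. Remaining prodrug was measured by HPLC-UV at 238 nm. Rate constant came from ln(peak area) regression against time, and half-life followed from it.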

[2] = Chemical stability of the compound in phosphate buffer at pH 5 assessed as first order rate constant of compound disappearance at 250 umol/mL by HPLC analysis; assay type: physicochemical
How it was run: (§2)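 Each compound, added as methanol stock, was incubated in phosphate buffer at pH 2.5, 5.0, 7.4 or 8.0 (1:4 v/v) at 37 °C. Samples were taken at 0, 1, 3, 6, 12 and 24 h. Remaining ester was measured by HPLC-UV at 238 nm on C18 with methanol-water 80:20. The pseudo-first-order rate constant came from linear regression of ln(peak area) against time, and half-life followed from it.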

[3] = Chemical stability of the compound in phosphate buffer at pH 2.5 assessed as half life at 250 umol/mL by HPLC analysis; assay type: physicochemical; how it was run: as §2
[4] = Chemical stability of the compound in phosphate buffer at pH 8.0 assessed as half life at 250 umol/mL by HPLC analysis; assay type: physicochemical; how it was run: as §2
[5] = system: Heart; test: Drug uptake in Kunming mouse heart assessed as naproxen level at dose equivalent to 10 mg/kg, iv of naproxen administered as single dose measured by HPLC analysis; assay type: ADME, organism-based; set-up: dose 10 mg/kg, route intravenous; conditions: in vivo
[6] = Chemical stability of the compound in phosphate buffer at pH 5 assessed as half life at 250 umol/mL by HPLC analysis; assay type: physicochemical; how it was run: as §2
[7] = Chemical stability of the compound in phosphate buffer at pH 7.4 assessed as first order rate constant of compound disappearance at 250 umol/mL by HPLC analysis; assay type: physicochemical; how it was run: as §2
[8] = Chemical stability of the compound in phosphate buffer at pH 2.5 assessed as first order rate constant of compound disappearance at 250 umol/mL by HPLC analysis; assay type: physicochemical; how it was run: as §2
[9] = system: Brain; test: Metabolic stability in mouse brain homogenate assessed as first order rate constant of compound disappearance at 250 umol/mL by HPLC analysis; assay type: ADME, tissue-based; how it was run: as §1
[10] = Chemical stability of the compound in phosphate buffer at pH 7.4 assessed as half life at 250 umol/mL by HPLC analysis; assay type: physicochemical; how it was run: as §2
[11] = Metabolic stability in mouse plasma assessed as half life at 250 umol/mL by HPLC analysis; assay type: ADME, cell-free; how it was run: as §1
[12] = system: Plasma; test: Metabolic stability in mouse plasma assessed as first order rate constant of compound disappearance at 250 umol/mL by HPLC analysis; assay type: ADME, cell-free; how it was run: as §1
[13] = system: Muscle tissue; test: Drug uptake in Kunming mouse muscle assessed as naproxen level at dose equivalent to 10 mg/kg, iv of naproxen administered as single dose measured by HPLC analysis; assay type: ADME, organism-based; set-up: dose 10 mg/kg, route intravenous; conditions: in vivo
[14] = system: Kidney; test: Drug uptake in Kunming mouse kidney assessed as naproxen level at dose equivalent to 10 mg/kg, iv of naproxen administered as single dose measured by HPLC analysis; assay type: ADME, organism-based; set-up: dose 10 mg/kg, route intravenous; conditions: in vivo
[15] = system: Plasma; test: AUC (0 to t) in Kunming mouse plasma at dose equivalent to 10 mg/kg, iv of naproxen administered as single dose; assay type: ADME, organism-based; set-up: dose 10 mg/kg, route intravenous; conditions: in vivo
[16] = Chemical stability of the compound in phosphate buffer at pH 8.0 assessed as first order rate constant of compound disappearance at 250 umol/mL by HPLC analysis; assay type: physicochemical; how it was run: as §2
[17] = system: Brain; test: AUC (0 to t) in Kunming mouse brain at dose equivalent to 10 mg/kg, iv of naproxen administered as single dose; assay type: ADME, organism-based; set-up: dose 10 mg/kg, route intravenous; conditions: in vivo
[18] = system: Brain; test: Prodrug conversion in mouse brain homogenate assessed as naproxen release at 250 uM/mL by HPLC analysis; assay type: ADME, tissue-based; conditions: in vitro, TDE = time-dependent effect
How it was run: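 Prodrugs were incubated at 37 °C for up to 90 min in mouse brain homogenate (1:5 w/v in pH 7.4 phosphate buffer). […] Peak areas were normalised to the reference prodrug peak at 15 min, SD n = 3.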

[19] = system: Liver; test: Drug uptake in Kunming mouse liver assessed as naproxen level at dose equivalent to 10 mg/kg, iv of naproxen administered as single dose measured by HPLC analysis; assay type: ADME, organism-based; set-up: dose 10 mg/kg, route intravenous; conditions: in vivo
[20] = system: Plasma; test: Prodrug conversion in Kunming mouse plasma assessed as compound hydrolysis to naproxen at dose equivalent to 10 mg/kg, iv of naproxen measured by HPLC analysis; assay type: ADME, organism-based; set-up: dose 10 mg/kg, route intravenous; conditions: in vivo
[21] = in vivo; conditions: Kunming, mouse, brain, iv, 10 mg/kg
[22] = in vivo; conditions: Kunming, mouse, brain, iv, 10 mg/kg; remark: listed apart in the source
[23] = in vivo; conditions: Kunming, mouse, brain, iv, 10 mg/kg; remark: listed apart in the source

Structure (SMILES) | half-life at 250 umol/mL [1] | Activity [2] | half-life at 250 umol/mL [3] | half-life at 250 umol/mL [4] | Drug uptake [5] | half-life at 250 umol/mL [6] | Activity [7] | Activity [8] | Activity [9] | half-life at 250 umol/mL [10] | half-life at 250 umol/mL [11] | Activity [12] | Drug uptake [13] | Drug uptake [14] | AUCt [15] | Activity [16] | AUCt [17] | Drug metabolism [18] | Drug uptake [19] | Drug metabolism [20] | also measured
COc1ccc2cc([C@H](C)C(=O)OC[C@H]3O[C@H](O)[C@H](O)[C@@H](O)[C@@H]3O)ccc2c1 | 1.68 h | 0.645 ×10⁻² /hr | 53.3 h | 23.8 h | Active | 107 h | 0.607 ×10⁻² /hr | 1.3 ×10⁻² /hr | 0.683 ×10⁻² /min | 114 h | 1.48 h | 0.782 ×10⁻² /min | Active | Active | 10353.27 µg/min/mL | 2.91 ×10⁻² /hr | 3930.87 µg·min/g | tde | Active | Active | –
COc1ccc2cc([C@H](C)C(=O)OCC/C(SSCc3ccccc3)=C(\C)N(C)C=O)ccc2c1 | 0.418 h | 2.81 ×10⁻² /hr | 13.7 h | 33.8 h | Active | 24.7 h | 1.11 ×10⁻² /hr | 5.05 ×10⁻² /hr | 2.76 ×10⁻² /min | 62.4 h | 0.987 h | 1.17 ×10⁻² /min | Active | Active | 8834.7 µg/min/mL | 2.05 ×10⁻² /hr | 3307.75 µg·min/g | tde | Active | Active | –
COc1ccc2cc([C@H](C)C(=O)OCC/C(SSCc3ccccc3)=C(\C)N(C=O)CC(=O)OC[C@H]3O[C@H](O)[C@H](O)[C@@H](O)[C@@H]3O)ccc2c1 | 0.312 h | 2.87 ×10⁻² /hr | 20.4 h | 19.5 h | Active | 24.1 h | 2.3 ×10⁻² /hr | 3.39 ×10⁻² /hr | 3.71 ×10⁻² /min | 30.1 h | 0.755 h | 1.53 ×10⁻² /min | Active | Active | 13348.87 µg/min/mL | 3.56 ×10⁻² /hr | 5669.45 µg·min/g | tde | Active | Active | –
COc1ccc2cc([C@H](C)C(=O)OCC/C(SSC(C)C)=C(\C)N(C=O)CC(=O)OC[C@H]3O[C@H](O)[C@H](O)[C@@H](O)[C@@H]3O)ccc2c1 | 0.343 h | 2.04 ×10⁻² /hr | 21.7 h | 28.6 h | Active | 34 h | 1.36 ×10⁻² /hr | 3.19 ×10⁻² /hr | 3.37 ×10⁻² /min | 51 h | 0.792 h | 1.46 ×10⁻² /min | Active | Active | 16185.44 µg/min/mL | 2.42 ×10⁻² /hr | 6140.77 µg·min/g | tde | Active | Active | –
CCSS/C(CCOC(=O)[C@@H](C)c1ccc2cc(OC)ccc2c1)=C(/C)N(C=O)CC(=O)OC[C@H]1O[C@H](O)[C@H](O)[C@@H](O)[C@@H]1O | 0.243 h | 2.95 ×10⁻² /hr | 16 h | 25 h | Active | 23.5 h | 2.55 ×10⁻² /hr | 4.34 ×10⁻² /hr | 4.74 ×10⁻² /min | 27.2 h | 0.657 h | 1.77 ×10⁻² /min | Active | Active | 12914.16 µg/min/mL | 2.77 ×10⁻² /hr | 4716.88 µg·min/g | tde | Active | Active | –
COc1ccc2cc([C@H](C)C(=O)O)ccc2c1 [NAPROXEN] | – | – | – | – | – | – | – | – | – | – | – | – | – | – | 3812.35 µg/min/mL | – | – | – | – | – | Tmax [21]: 0.75 h; MRT [22]: 1.41 h; Cmax [23]: 17100 ng/g
